Assay outcomes: PubChem, several laboratories
Only some compounds are listed: those with a hit (about 2.7% of all), similar ones and a draw of the others.
Mdm2 ligase inh – inhibitors of human Mdm2 E3 ubiquitin ligase; Q00987; cell-based MDM2 ubiquitination luciferase reporter, 2 h; 0 = plate control, 100 = twice control, blank-subtracted; signal enhancement, % at 5 µM; 210,000 compounds, 0.11% hits;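 active means signal enhancement of 30% or more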;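 further: luminescence tracks abundance of the self-degrading MDM2-luciferase fusion protein; higher signal means inhibition of MDM2 E3 ligase activity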
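Material: Stable MDM2–luciferase fusion reporter cells | Amount: 2000 cells seeded into each well | Dosing: One concentration, 5 µM, with 0.2% DMSO | Incubation: 4 h cell settling then 2 h compound exposure, 37 °C | Measured by: Luciferase luminescence | Read-out basis: % enhancement relative to plate controls after blank subtraction | Benchmarks: Control and blank well means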
TbHK1 inh – blocks Trypanosoma brucei hexokinase 1 activity. inhibition, % at 10 µM. recombinant TbHK1, G6PDH-coupled NADH A340. 220,000 compounds, 0.11% hits;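 active means inhibition of 50% or more in the single-dose primary screen; inactive means inhibition below 50%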
Hck-Nef inh – blocks Nef-activated human Hck kinase; Recombinant Hck-YEEI plus Nef, Z-Lyte FRET kinase assay; 220,000 compounds, 0.68% hits; P08631; inhibition, % at 20 µM;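 active means Hck-Nef kinase inhibition above about 50%, limit read from the data; inactive means inhibition below that limit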;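 further: 0% = DMSO with Hck plus Nef and 100% = Hck alone without Nef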
14-3-3 Bad PPI – disrupts binding of bovine 14-3-3 zeta to phospho-Bad peptide; P63103; TR-FRET 14-3-3zeta/Dy647-pBad peptide displacement, 1 h; inhibition, % at 21.7 µM; 220,000 compounds, 0.71% hits; AID 781;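 active means inhibition above about 70%, limit read from the data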;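 further: 0% = full 14-3-3 plus peptide FRET controls and 100% = background without 14-3-3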
Wee1 stabilizer – blocks degradation of human Wee1 kinase | HeLa Luc-Wee1K328M stability, luciferase luminescence; 100% = proteasome inhibitor MG132 effect | reporter increase, % at 5 µM | 220,000 compounds, 1.2% hits | AID 1321;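 active means activation above the mean of all tested compounds plus 3 SD, set per screening run, cut at about 8.8% in these data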;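 further: cells exposed to compound for 20 h before luminescence read; 0% = DMSO alone and 100% = MG132 at 30 µM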
Target sequence (P30291 whole entry K328M): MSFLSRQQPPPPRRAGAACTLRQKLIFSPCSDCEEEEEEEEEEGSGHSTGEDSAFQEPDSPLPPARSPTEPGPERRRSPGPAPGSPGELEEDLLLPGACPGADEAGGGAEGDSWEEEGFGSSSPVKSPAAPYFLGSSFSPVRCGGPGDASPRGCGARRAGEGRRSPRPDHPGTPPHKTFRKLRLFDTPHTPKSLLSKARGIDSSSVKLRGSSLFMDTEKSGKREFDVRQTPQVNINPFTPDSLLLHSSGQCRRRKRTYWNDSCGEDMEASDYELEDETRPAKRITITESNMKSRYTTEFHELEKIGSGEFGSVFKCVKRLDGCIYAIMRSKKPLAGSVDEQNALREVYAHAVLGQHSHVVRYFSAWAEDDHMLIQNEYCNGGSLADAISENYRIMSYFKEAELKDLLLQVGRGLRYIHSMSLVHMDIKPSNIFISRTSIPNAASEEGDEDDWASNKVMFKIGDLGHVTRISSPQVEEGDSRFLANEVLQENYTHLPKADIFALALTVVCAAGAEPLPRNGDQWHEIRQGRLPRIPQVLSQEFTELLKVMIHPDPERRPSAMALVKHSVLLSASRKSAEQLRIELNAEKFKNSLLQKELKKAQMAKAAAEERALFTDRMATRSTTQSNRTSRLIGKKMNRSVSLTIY
Active calls of the source: *; . = not tested or not shown; + = active, no number; [ ] = another dose, or the depositor's remark.

SMILES	Mdm2 ligase inh	TbHK1 inh	Hck-Nef inh	14-3-3 Bad PPI	Wee1 stabilizer
Cn1ncc([N+](=O)[O-])c1C(=O)n1nnc2ccccc21	-17	3	-10	-4	27*
O=C(Nc1ccccc1)N1CCc2ccccc2C1	.	5	-1	17	-1
Cc1nn(C)c(C)c1NC(=O)CSc1nc(C2CC2)nc2c1cnn2-c1ccccc1	-32	-13	24	35	6
O=C(COc1ccccc1C(=O)c1cnn(-c2ccccc2)c1)Nc1ccccc1	-7	-1	0	84*[fluorescence artefact?]	-1
CCNc1ccc(Br)cc(C(=O)/C=C/c2ccc(Cl)cc2)c1=O	6	0	12	56	5
O=C(COc1ccccc1F)N/N=C1\CCCc2ccccc21	-8	0	1	-1	11*
Cn1nc(-c2ccccc2)c2cc(C(=O)O)sc21	-16	0	-7	0	0
Cc1ccc(OCC(=O)NNC(=O)C(=O)N2CCCC2)c(C)c1	-13	5	-2	8	2
Cc1nc(NC(=O)c2ccccc2)sc1-c1csc(Nc2ccc(Cl)cc2Cl)n1	-14	-15	0	76*[fluorescence artefact?]	-2
CCC(=O)NC(NC(=S)Nc1cccc2cccnc12)C(Cl)(Cl)Cl (stereo not given)	-17	-6	5	-8	9.8*
CCN1CCN(Cc2nc3c(c(=O)n(C)c(=O)n3C)n2C(C)C(C)=O)CC1 (stereo not given)	31*	7	-1	9	1
COc1ccc(C(C)(C)C)cc1NC(=O)Cn1cnnn1	4	-2	-5	-7	3
Cc1cc(C)c(NC(=O)CN2C(=O)NC(CCc3ccccc3)C2=O)c(C)c1 (stereo not given)	-10	-7	-6	9	11*
O=C(NC1CCCCC1)C(c1ccc2ncccc2c1)N(Cc1ccc(F)cc1)C(=O)c1ccc2c(c1)OCCO2 (stereo not given)	-6	-3	0	17	-3
CC1CCN(Cc2nc(-c3ccccc3)no2)CC1	-23	4	-1	76*	4
CCCCCCc1cc2cc(C(=O)Nc3ccc(OC)cc3)c(=O)oc2cc1O	-17	-1	28	14	-1
COc1ccc2nc(C)cc(SCC(=O)N/N=C/c3c(OC)ccc4ccccc34)c2c1	-5	0	50	96*[fluorescence artefact?]	4
COc1ccc(CN2CCN(C3CCOCC3)CC2CCO)c(C)c1C (stereo not given)	-21	-11	-9	-4	1
Cc1cc(NCCCN2CCOCC2)n2ncc(-c3ccccc3)c2n1	-4	-28	1	-2	11*
Cc1cccc(NC2=CC(=O)OC(C)C2)c1 (stereo not given)	-29	0	-14	81*	1
CC(NC(=O)c1ccccc1Cl)C1COc2ccccc2O1 (stereo not given)	-15	2	-1	10	4
C=CCC(C)(NCc1ccccc1)c1ccco1 (stereo not given)	-13	-2	0	72*	-3
CCOC(=O)C1=C(N)n2c(s/c(=C\c3ccncc3)c2=O)=C(C(=O)OCC)C1c1ccncc1 (stereo not given)	-8	-17	26	35	0
CC1=C(C(=O)N2CCc3ccccc32)C2(CCC(C)CC2)OC1=O (stereo not given)	-18	1	0	84*	1
Cc1c(Cl)c(=O)oc2cc(OC(C)C)ccc12	-3	-1	4	-14	0
SMILES	Mdm2 ligase inh	TbHK1 inh	Hck-Nef inh	14-3-3 Bad PPI	Wee1 stabilizer
O=S(=O)(c1ccccc1F)N1CCN(Cc2nc3ccccc3[nH]2)CC1	-5	-8	8	82*	1
O=C(NCc1cn(-c2ccccc2)nc1-c1ccccc1)c1cc([N+](=O)[O-])cc([N+](=O)[O-])c1	-5	9	0	96*	0
COc1ccc(CN2C(=O)CS(=O)CC2=O)cc1OC	-13	1	0	-14	0
CCOc1ccc(NC(=O)CN2C(=O)/C(=C3\SC(=S)N(C4CCS(=O)(=O)C4)C3=O)c3ccccc32)cc1 (stereo not given)	.	29	74*	67	5
Nc1ccc(N2CCCCCC2)cc1	-4	11	-3	80*[fluorescence artefact?]	1
COc1ccc2cc(C3C(C#N)=C(N)OC(C)=C3C(C)=O)c(Cl)nc2c1 (stereo not given)	-15	-30	-7	-7	9.0*
CCOC(=O)C1(CC)CC(CSc2nc3ccccc3[nH]2)OC1=O (stereo not given)	11	3	1	72*	-2
CC(C)NC(=S)N/N=C/c1ccc2c(c1)OCCO2	-10	-41	1	-9	5
COc1cc(NC2c3ncccc3C(=O)N2Cc2ccco2)cc(OC)c1 (stereo not given)	-13	1	4	82*	3
CCOC(=O)c1c(CSC(=N)N)n(-c2ccc(Br)cc2)c2cc(Br)c(OC(C)=O)cc12	-9	-2	0	96*[fluorescence artefact?]	6
COc1cccc(OC)c1OCC(O)CN1CCN(c2ccccc2)CC1 (stereo not given)	-2	8	-2	72*	1
COc1cc(CC(=O)Nc2ccccc2N2CCCCC2)cc(OC)c1OC	-18	-5	14	0	9.4*
Cc1ccc(S(=O)(=O)Nc2ccc(C(=O)OCC(=O)N(CCC#N)c3ccccc3)cc2)cc1C	-4	-3	2	5	-4
CCOc1ccccc1Nc1nc(N)nc(CN2CCCCC2C)n1 (stereo not given)	0	-3	13	2	1
COc1cccc(CN2CCN(Cc3ccc(C#CC(C)(C)O)s3)CC2CCO)c1 (stereo not given)	-6	1	18	-22	10*
Cc1nn(CCCC(=O)NCc2ccccc2)c(C)c1[N+](=O)[O-]	40*	36	0	-10	1
O=C(Cn1c(=O)sc2ccccc21)Nc1ccccc1	-6	2	-1	-7	-1
CCNC(=S)NNC(=O)CC(C)C	4	0	17	-11	3
Cc1ccc(Cn2nc(C)c3cc(C(=O)OCC(N)=O)sc32)cc1	-11	-6	-1	23	9.8*
CC1=C(C(=O)OCC2CCCO2)C(c2ccncc2)C2=C(CCCC2=O)N1 (stereo not given)	-7	-14	9	-1	-2
Cc1ccc(-c2nnn3c2nc(Cl)c2ccccc23)cc1	-11	1	-8	91*	-3
O=c1c(Cl)c(Cl)cnn1Cc1nnc(-c2ccccc2Br)o1	9	0	27	8	4
O=c1oc2c(O)c(O)cc3c(=O)oc4c(O)c(O)cc1c4c23	.	66*	4	98*[fluorescence artefact?]	1
COc1ccc(S(=O)(=O)Nc2ccc(O)c(Sc3ncn[nH]3)c2)cc1	-1	-4	-10	-14	-1
CCCCOc1cc(C(=O)NCCN(CC)CC)c2ccccc2n1	.	-8	0	4	0
Cc1ccc(O)c(CP(=O)(c2ccccc2)c2ccccc2)c1	18	35	7	-9	9.4*
CCN(CC)c1ccc(/C=C2\CCC(/C=C(\C#N)C(=O)Nc3ccccc3F)=C2N2CCOCC2)cc1	-10	-14	-15	-2	-4
